# Bioassay records as filed in PubChem BioAssay.
# This is a sample that favours compounds with a hit; in the whole collection about 4.6% have one here.
# CHO parental Ca – counter-screen: ATP calcium response change in parental CHO cells; parental CHO-K1, ATP-induced calcium, Fluo-8 fluorescence; inhibition, % at 5.6 µM; 330,000 compounds, 0.63% hits; AID 463079;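 active means inhibition above that plate's mean sample inhibition plus 3 SD, cut at about 26% in these data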;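 further: 0% = ATP-challenged DMSO wells and 100% = DMSO wells without ATP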
#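 Test system: untransfected parental CHO cell line; also added: ATP stimulus; dosing: 5.6 µM, single dose; signal: calcium-sensitive Fluo-8 fluorescence; measure: percent inhibition of ATP-evoked calcium rise, normalized to controls; benchmarks: low control ATP plus DMSO, high control DMSO only; replication: one well per compound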
# TAAR1 ag – human TAAR1 agonism; Q96RJ0; CHO RD-HGA16 TAAR1, Fluo-8 calcium fluorescence; vehicle wells 0%, saturating PEA agonist 100%; activation, % at 3 µM; 360,000 compounds, 0.99% hits; AID 624467;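 active means activation above the mean activation of all test compounds in the run plus 3 SD, cut at about 38% in these data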
# Target sequence (Q96RJ0 whole entry, looked up): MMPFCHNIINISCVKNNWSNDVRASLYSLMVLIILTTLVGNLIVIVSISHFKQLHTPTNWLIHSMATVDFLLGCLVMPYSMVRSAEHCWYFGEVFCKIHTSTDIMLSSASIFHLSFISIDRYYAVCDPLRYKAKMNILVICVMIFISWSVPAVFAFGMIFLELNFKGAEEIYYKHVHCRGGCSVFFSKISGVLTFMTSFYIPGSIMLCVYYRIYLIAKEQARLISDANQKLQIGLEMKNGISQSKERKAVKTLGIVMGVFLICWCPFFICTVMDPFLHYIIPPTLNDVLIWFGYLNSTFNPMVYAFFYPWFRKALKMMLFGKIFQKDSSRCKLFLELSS
#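 Test system: RD-HGA16 (CHO) cells co-expressing Gα16 and hTAAR1 | Doses: Single dose, 3 µM | Schedule: 17-24 h seeding, 75 min 37 °C dye, 30 min RT | Evaluation: % activation from peak over basal fluorescence ratio, DMSO-to-PEA scaled | Technique: Kinetic Fluo-8 calcium fluorescence | Benchmarks: Low control DMSO, high control PEA (EC100)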
# TAAR1 antagonist – human TAAR1 antagonism. Q96RJ0. CHO RD-HGA16 TAAR1, Fluo-8 calcium fluorescence, antagonist. inhibition, % at 3 µM. 360,000 compounds, 1.5% hits. AID 624466;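 active means inhibition above a per-plate cutoff, the mean inhibition of test compounds on that plate plus 3 SD, cut at about 49% in these data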;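 further: 0% = DMSO plus EC80 beta-PEA response and 100% = DMSO alone without agonist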
#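 Test system: CHO RD-HGA16 cells bearing hTAAR1 | Reagent: β-PEA, EC80 | Compound dosing: 3 µM, single point | Schedule: Dye loading 75 min at 37 °C, then 30 min room temperature | Signal: Calcium fluorescence with Fluo-8 | Evaluation: Percent inhibition of PEA-evoked calcium signal, max/basal emission ratio | Control set: DMSO-only wells and EC80 β-PEA-stimulated wells | Repeats: Singlicate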
# GPR7 antag – antagonists of human GPR7 (neuropeptides B/W receptor 1) | P48145 | GPR7-expressing cells, fluorescence antagonist assay | inhibition, % at 4.4 µM | 290,000 compounds, 1.1% hits; in the data active means inhibition above about 16%, passing the limit was not always enough;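 further: cells stimulated with the agonist NPW; 0% = agonist with vehicle and 100% = vehicle without agonist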
# Target sequence (P48145 whole entry, looked up): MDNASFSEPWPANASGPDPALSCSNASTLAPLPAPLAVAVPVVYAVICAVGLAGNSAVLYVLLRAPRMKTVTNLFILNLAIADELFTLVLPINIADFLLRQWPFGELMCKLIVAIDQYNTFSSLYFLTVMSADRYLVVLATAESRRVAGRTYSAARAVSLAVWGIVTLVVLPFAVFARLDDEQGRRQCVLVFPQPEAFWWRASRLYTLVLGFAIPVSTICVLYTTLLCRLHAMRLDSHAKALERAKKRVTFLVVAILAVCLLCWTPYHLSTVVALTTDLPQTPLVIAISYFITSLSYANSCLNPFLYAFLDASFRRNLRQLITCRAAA
# OX1R antag-1 – blocks the human orexin 1 receptor | inhibition, % at 5 µM | AID 434989 | CHO/OX1R cells, Fluo-8 calcium fluorescence, orexin A | O43613 | 330,000 compounds, 0.43% hits;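 active means inhibition above its plate's threshold, mean inhibition of all tested compounds on the plate plus 3 SD, cut at about 37% in these data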;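 further: 0% = orexin A challenge wells and 100% = SB-334867-A antagonist wells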
# OX1R antag-2 – OX1R (human) antagonism; inhibition, % at 6.6 µM; OX1R-expressing cells, FRET antagonist read-out; 330,000 compounds, 1.8% hits; O43613; in the data active means inhibition mostly above about 38%, no sharp cut-off; inactive means mostly below about 40%;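 further: 0% = agonist challenge alone and 100% = reference antagonist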
# GPR7 antag conf – confirmation of human GPR7 antagonists. shares compounds with GPR7 antag. GPR7-expressing cells, calcium fluorescence antagonist mode. inhibition, % at 4.4 µM. 2,400 compounds, 52% hits; in the data active means inhibition above about 24%;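 further: stimulated with the GPR7 agonist NPW; 0% = agonist plus vehicle and 100% = vehicle alone without agonist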
# MCHR1 antagonist – MCHR1 (human) antagonism in GPR7 counter-screen | shares compounds with GPR7 antag | MCHR1-expressing cells, fluorescence antagonist assay | inhibition, % at 4.4 µM | 2,400 compounds, 62% hits | AID 2148; in the data active means inhibition above about 22%;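 further: 0% = vehicle with agonist and 100% = vehicle without agonist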
# Starred values were filed as active, the others as inactive; nt = no result given.
SMILES,CHO parental Ca,TAAR1 ag,TAAR1 antagonist,GPR7 antag,OX1R antag-1,OX1R antag-2,GPR7 antag conf,MCHR1 antagonist
Nc1c(C(=O)c2ccccc2)sc(Nc2ccccc2)c1S(=O)(=O)c1ccccc1,-9,9,-22,22*,-19,26,-27,-23
CCCC(=O)Nc1cccc(S(=O)(=O)N(C)c2ccccc2)c1,-10,1,-4,-7,-10,28,nt,nt
CC(C)N(Cc1nc(-c2ccccc2)no1)C(=O)CN(C)S(=O)(=O)c1ccccc1,-33,4,-5,2,-38,23,nt,nt
COc1cc(CNC[C@H]2O[C@@H](n3ccc(N)nc3=O)[C@H](O)[C@@H]2O)ccc1OCc1ccc(C)cc1,nt,1,1,nt,nt,nt,nt,nt
CN(C)C(=O)C[C@@H]1C=C[C@@H](NC(=O)C2CCC2)[C@@H](CO)O1,nt,1,2,nt,nt,nt,nt,nt
Cc1ccc(C(=O)N/N=C/c2ccoc2)cc1C,-9,0,-5,26*,-50,5,4,6
O=C(NS(=O)(=O)Oc1cccc(F)c1)OC[C@@H]1CCCN2CCCCC12 (some centres undefined),2,-2,-2,23*,-5,10,-11,10
O=c1[nH]c(=S)[nH]c2c1CN(Cc1ccc(F)cc1)CC2,-7,2,-8,30*,-8,4,-5,-5
CC(C)(Cc1nc2ccccc2[nH]1)c1nc2ccccc2[nH]1,nt,0,11,nt,nt,nt,nt,nt
COc1ccc(CSc2nnnn2-c2ccc(C(N)=O)cc2)cc1[N+](=O)[O-],13,0,4,36*,14,1,7,39*
Cc1nn(C)c(C)c1CN(C)S(=O)(=O)c1ccc(F)cc1,-1,5,4,-13,-12,15,nt,nt
CC(C)n1nnnc1C1c2ccccc2C(=O)N1C1CC1 (centres undefined),nt,0,-9,nt,nt,nt,nt,nt
COc1cccc(/C=N/NC(=O)c2cc3c(OC)cccc3[nH]2)c1O,-2,5,16,-6,-15,29,nt,nt
CCc1cccc(CC)c1NC(=O)COC(=O)c1ccc2c(c1)S(=O)(=O)c1ccccc1C2=O,-12,-1,-1,-15,-19,33,nt,nt
COc1ccc(-c2nc(SCC(=O)NC3CCCCC3)n[nH]2)cc1,nt,10,-15,23*,nt,nt,-22,35*
CCOC(=O)C(C)Oc1cccc2c(=O)n(CC(=O)NCc3ccccc3)ccc12 (centres undefined),-22,2,-17,22*,-25,2,14,20
CN(C)C(=O)CCc1ccc2c3c([nH]c2c1)[C@]1(CCC2CCCC2)[C@@H](C(=O)N2CCOCC2)C[C@H](CC(=O)NCCC2=CCCCC2)C(=O)N1CC3,-33,5,-9,nt,-31,-6,nt,nt
O=C1N(c2ccccc2)C[C@@H]2C[C@@H](c3cc4ccccc4o3)N3CCC[C@@]123,nt,1,-10,25*,nt,nt,23,15
CCCCCCOC(=O)C[N+](C)(C)CCOC1CC2CCC1(C)C2(C)C (centres undefined),8,5,-2,32*,9,16,65*,63*
O=C(O)CCC(=O)N1CCN(S(=O)(=O)c2cccs2)CC1,-1,0,-12,-21,0,0,nt,nt
CC1(C)Cc2ccccc2C(COc2ccccc2)=N1,nt,2,-27,26*,nt,nt,-1,0
N=c1c(C(=O)NCCc2ccccc2)cc2c(=O)n3ccccc3nc2n1CCCN1CCOCC1,-5,-1,-8,37*,-7,45*,35*,17
Cc1ccc(C2CC(c3ccc(F)cc3)Nc3nc(N)nn32)cc1 (centres undefined),1,13,6,21*,2,7,21,8
CC(C)CN1CCCC(N2CCN(c3cccc(Cl)c3)CC2)C1 (centres undefined),4,0,-2,27*,-42,7,-6,0
COc1cc(NC(=O)COc2cc(O)c3c(c2)OC(C)(C)CC3=O)cc(OC)c1OC,82*,11,70*,34*,30,71*,51*,79*
SMILES,CHO parental Ca,TAAR1 ag,TAAR1 antagonist,GPR7 antag,OX1R antag-1,OX1R antag-2,GPR7 antag conf,MCHR1 antagonist
CC(C)c1cc(C(=O)Nc2cccc(C(F)(F)F)c2)no1,-4,7,3,-7,-2,19,nt,nt
CC(C)CC(=O)Nc1ncc([N+](=O)[O-])s1,-4,2,-18,11,3,24,nt,nt
Cc1ccc(-n2ncc3c2CCCC3NC(=O)CCCN2CCCCC2=O)cc1C (centres undefined),-17,-1,-9,-12,-30,2,nt,nt
COC(=O)C1=C(C)N=C2SC(C#N)=C(N)N2C1c1ccc(OCc2ccccc2)cc1 (centres undefined),-12,12,18,-7,-2,24,nt,nt
COc1ccccc1N(CCC#N)C(=O)CSc1ccc2c(c1)OCCO2,-6,9,4,36*,-9,6,2,8
CC[C@H](NC(=O)CC[C@H]1O[C@@H](n2cnc3c(NC(=O)c4ccccc4)ncnc32)[C@H](O)[C@@H]1O)c1ccccc1,nt,3,-6,nt,nt,nt,nt,nt
O=C1NC(=S)S/C1=C\c1coc2ccc(O)cc2c1=O,-11,4,-15,21*,1,37,17,16
COc1cccc(C(=O)N2CCC[C@@H]2C(=O)N2CCC[C@@H]2C(=O)NCc2ccccc2)c1,nt,1,-29,nt,nt,nt,nt,nt
Cc1cc(C)cc(NC(=O)c2nnn(Cc3cc(C)ccc3C)c2N)c1,68*,nt,nt,51*,80*,12,87*,91*
COc1ccc([N+](=O)[O-])cc1C(=O)NCCOc1ccc(Cl)cc1,8,6,9,48*,-33,23,42*,47*
O=C(Nc1ccccc1)Nc1cc(Cl)cc(Cl)c1,54*,6,20,38*,65*,84*,38*,60*
CCCc1cnc(NCCNCC(O)COc2ccc(Cl)c(Cl)c2)nc1 (centres undefined),4,22,-16,23*,-27,-2,31*,52*
CCCC(c1nnnn1C1CCCCC1)N1CCN(C2CCCC2)CC1 (centres undefined),-21,4,1,22*,-20,5,22,17
O=C(c1cccc(Cl)c1)N1CCN(C2CCCCC2)CC1,-12,2,-21,50*,-27,4,5,-2
COc1ccc(CCNC(=O)c2cccc(S(=O)(=O)N3CCCC3)c2)cc1,nt,1,-13,nt,nt,nt,nt,nt
